Source: BindingDB's records for doi:10.1021/jm00077a002 (Merck Research Laboratories, 1994)

Columns and labels:
[1] = molecular target: Vasopressin V2 receptor (Rattus norvegicus, UniProt Q00788); experiment: Inhibition of radioligand [3H]-AVP binding to the vasopressin V2 receptor in rat kidney tissue
Method in brief: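 [3H]AVP (80–90 Ci/mmol) at 2 nM competed on crude membranes from male rat kidney medulla (V2 sites). Equilibrium 30 min at 30 °C in 100 mM Tris-HCl, 5 mM MgCl2, 0.1% BSA, 50 μM PMSF, 50 μg/mL bacitracin, pH 8.0. Nonspecific binding with 10 μM unlabeled AVP. Glass-fiber filtration. IC50 by linear regression of % inhibition vs log concentration, seven concentrations.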

[2] = molecular target: T1, Oxytocin receptor (Rattus norvegicus, UniProt P70536); experiment: Inhibition of radioligand [3H]oxytocin binding at the oxytocin (OT) receptor in rat uterine tissue
T1 sequence (P70536 whole entry): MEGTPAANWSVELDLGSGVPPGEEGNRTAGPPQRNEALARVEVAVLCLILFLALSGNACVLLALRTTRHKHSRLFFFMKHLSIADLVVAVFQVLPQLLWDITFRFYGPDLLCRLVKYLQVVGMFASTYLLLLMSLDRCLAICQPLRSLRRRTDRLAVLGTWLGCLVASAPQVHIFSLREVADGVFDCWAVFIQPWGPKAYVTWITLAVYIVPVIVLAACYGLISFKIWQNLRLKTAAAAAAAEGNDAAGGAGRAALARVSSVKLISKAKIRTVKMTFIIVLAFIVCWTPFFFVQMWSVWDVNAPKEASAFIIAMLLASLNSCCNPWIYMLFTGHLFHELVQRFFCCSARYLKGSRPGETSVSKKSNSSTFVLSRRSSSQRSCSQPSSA
Method in brief: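 Uteri taken from rats given diethylstilbestrol dipropionate (0.3 mg/kg ip, 18–24 h before), crude membranes. 1 nM [3H]OT (30–60 Ci/mmol), equilibrium 60 min at 22 °C in 50 mM Tris-HCl, 5 mM MgCl2, 0.1% BSA, pH 7.4. Nonspecific binding with 1 mM unlabeled OT. Filtered on glass fiber. Initial single-concentration screen, then IC50 from seven concentrations by linear regression.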

[3] = molecular target: T2, Vasopressin V1a/V1b receptor (Rattus norvegicus, UniProt P30560+P48974); experiment: (§1) Inhibition of radioligand [3H]AVP binding to the vasopressin V1 receptor in rat liver tissue
T2 sequence (P30560 whole entry): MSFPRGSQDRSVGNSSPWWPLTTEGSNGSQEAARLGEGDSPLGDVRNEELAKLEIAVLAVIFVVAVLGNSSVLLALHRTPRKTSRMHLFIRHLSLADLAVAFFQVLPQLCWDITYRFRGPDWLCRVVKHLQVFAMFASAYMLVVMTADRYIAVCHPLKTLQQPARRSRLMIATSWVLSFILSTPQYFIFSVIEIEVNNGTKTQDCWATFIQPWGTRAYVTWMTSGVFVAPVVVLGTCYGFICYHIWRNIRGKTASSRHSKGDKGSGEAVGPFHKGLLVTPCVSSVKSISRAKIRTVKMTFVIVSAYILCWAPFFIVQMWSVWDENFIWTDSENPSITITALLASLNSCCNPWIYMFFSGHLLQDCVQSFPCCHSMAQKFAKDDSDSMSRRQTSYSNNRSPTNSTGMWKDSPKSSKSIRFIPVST
T2 sequence (P48974 whole entry): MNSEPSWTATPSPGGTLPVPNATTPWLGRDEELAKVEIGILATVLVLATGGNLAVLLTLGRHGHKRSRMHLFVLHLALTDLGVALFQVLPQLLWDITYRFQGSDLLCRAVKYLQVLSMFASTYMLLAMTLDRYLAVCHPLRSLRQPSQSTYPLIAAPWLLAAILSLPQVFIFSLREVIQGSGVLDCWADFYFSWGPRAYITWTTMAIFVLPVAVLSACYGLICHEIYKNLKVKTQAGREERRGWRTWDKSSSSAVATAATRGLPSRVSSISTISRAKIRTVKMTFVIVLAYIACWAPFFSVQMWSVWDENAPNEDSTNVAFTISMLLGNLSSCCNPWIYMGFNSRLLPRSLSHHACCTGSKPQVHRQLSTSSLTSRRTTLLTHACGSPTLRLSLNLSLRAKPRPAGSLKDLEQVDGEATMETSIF
Method in brief: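 Crude membranes from male rat liver (V1 sites) competed with 1 nM [3H]AVP (80–90 Ci/mmol). Equilibrium 30 min, 30 °C, buffer 100 mM Tris-HCl, 5 mM MgCl2, 0.1% BSA, 50 μM PMSF, 50 μg/mL bacitracin, pH 8.0. 10 μM unlabeled AVP for nonspecific binding. Filtration through glass-fiber filters. IC50 from linear regression over seven concentrations.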

[4] = molecular target: T1, Oxytocin receptor; experiment: ChEBML_145031
From the text: Tested against rat uterine OT receptor

[5] = molecular target: T2, Vasopressin V1a/V1b receptor; experiment: ChEBML_211079; from the text: as §1

Chain of Vasopressin V2 receptor (Q00788 whole entry): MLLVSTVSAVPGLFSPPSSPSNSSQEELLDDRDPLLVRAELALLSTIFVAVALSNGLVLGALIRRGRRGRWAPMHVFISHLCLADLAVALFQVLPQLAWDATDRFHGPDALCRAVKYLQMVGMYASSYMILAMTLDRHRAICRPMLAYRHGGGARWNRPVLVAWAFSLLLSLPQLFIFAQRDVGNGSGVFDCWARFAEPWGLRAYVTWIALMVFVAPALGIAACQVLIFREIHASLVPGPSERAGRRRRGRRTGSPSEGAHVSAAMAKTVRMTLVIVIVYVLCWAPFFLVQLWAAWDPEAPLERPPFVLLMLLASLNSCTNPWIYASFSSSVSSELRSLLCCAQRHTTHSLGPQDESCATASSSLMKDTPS

## CC1(C)[C@@H]2CC[C@@]1(CS(=O)(=O)N1CCC3(CCc4ccccc43)CC1)[C@@H](n1c(O)c(Cc3cnc[nH]3)[nH]c1=O)C2 [3-[7,7-dimethyl-1-spiro[2,3-dihydro-1H-indene-1,4'-(hexahydropyridine)]-1-ylsulfonylmethyl-(1S,2S,4R)-bicyclo[2.2.1]hept-2-yl]-5-(1H-4-imidazolylmethyl)tetrahydro-1H-2,4-imidazoledione]
[1]
  IC50: 1.5 µM
[2]
  IC50: 0.013 µM
[3]
  IC50: 0.42 µM
[4]
  IC50: 0.013 µM
[5]
  IC50: 0.42 µM
